# Compounds with a hit are over-represented: about 1.8% of the library has one in this group of screens.
# EphB4 ephrin blk – blocks human EphB4 binding to ephrin-B2 | P54760 | EphB4 LBD / TNYL-RAW-Alexa532 peptide, fluorescence polarization | inhibition, % at 7 µM | hit rate 0.15% among 97,000 | AID 720;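 active = inhibition above the screen-wide mean inhibition plus 3 SD, cut at about 15% in these data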;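 note: 0% = DMSO wells and 100% = excess unlabeled TNYL-RAW peptide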
# LYP act – increases human PTPN22 phosphatase activity | activation, % at 2 µM | recombinant LYP, DiFMUP fluorescence; 0 = plate median, 100 = signal doubled | hit rate 0.11% among 96,000;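 active = activation at 2 µM above a set limit, the mean plus 5 SD, cut at about 37% in these data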
# PLK1 PBD inh – inhibitors of human Plk1 polo box domain binding | P53350 | Plk1 PBD phosphopeptide binding, fluorescence polarization | inhibition, %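 (tested at about 20 µM)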 | hit rate 0.13% among 97,000 | AID 693; in the data active = inhibition above about 34%, passing the limit was not always enough
# HIV Rev-RRE inh – HIV Rev-RRE protein-RNA interaction inhibition | P05866 | Rev peptide-RRE RNA binding, FRET | inhibition, % at 8 µM | hit rate 0.79% among 97,000;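 active = inhibition above the screen-wide mean plus 3 SD, cut at about 35% in these data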;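 note: 0% = median DMSO wells and 100% = median Neomycin B control wells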
# Target sequence (P05866 whole entry, looked up): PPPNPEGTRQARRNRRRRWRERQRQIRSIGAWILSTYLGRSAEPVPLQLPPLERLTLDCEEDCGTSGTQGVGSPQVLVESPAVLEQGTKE
#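 System: Cy5-labelled duplex RRE RNA binding fluorescein-labelled HIV Rev peptide; Signal: fluorescein-to-Cy5 FRET, 480 nm excitation; Also added: labelled Rev peptide; Compound: one concentration, 8 µM nominal; Buffer or medium: HEPES pH 7.5 salt buffer with EDTA; Read-out: % inhibition of FRET ratio versus controls; Schedule: 5 min preincubation and 15 min binding, 25 °C.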
# PLK1 inh – PLK1 (human) kinase inhibition; inhibition, % at 10 µM; recombinant PLK1 kinase, TR-FRET peptide phosphorylation; hit rate 0.53% among 97,000;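 active = inhibition of 50% or more in the single-concentration screen; inactive = inhibition below 50%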;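 note: 0% = DMSO max control and 100% = H-89 dihydrochloride min control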
# PTPN22 inh 2 – inhibitors of human LYP (PTPN22) phosphatase; recombinant LYP catalytic domain, DiFMUP fluorescence; hit rate 0.21% among 96,000; Q9Y2R2; inhibition, % at 2 µM;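 active = inhibition at 2 µM at or above a set limit, the screen mean plus 3 SD, cut at about 24% in these data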;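 note: 0% = DMSO with enzyme and 100% = enzyme fully blocked by orthovanadate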
# An asterisk follows results filed as active; . = no result given; [ ] = remark or other dose.
SMILES,EphB4 ephrin blk,LYP act,PLK1 PBD inh,HIV Rev-RRE inh,PLK1 inh,PTPN22 inh 2
COn1cnnc1-c1ccccc1,-8,2,-10,41*,-5,-3
CCc1ccc(C2C(C#N)=C(N)SC(N)=C2C#N)cc1,-11,6,-6,41*,-13,-6
CCOC(=O)c1c(C)oc2c1c1c(c3ccccc32)OCN(Cc2cccnc2)C1,16*,-2,9,8,-1,5
Cc1nnc(N2C(=O)C(O)=C(C(=O)c3ccco3)C2c2ccc(C(C)(C)C)cc2)s1 (stereo not drawn),-3,2,-23,92*[fluorescence artefact?],-1,-7
COc1ccc2[nH]c(=O)c(CNc3cccc(C)c3)cc2c1,0,0,9,57*,-4,2
CN(C)c1ccc(/C=c2\sc3nc(-c4ccccc4)nn3c2=O)cc1,3,-7,-35,75*,-16,5
c1ccc(-c2nc(CSc3n[nH]c(-c4cccs4)n3)cs2)cc1,4,-1,4,8,0,-3
COc1ccc(O)c(C(=O)c2cc(C#N)c(=O)n(-c3c(C)n(C)n(-c4ccccc4)c3=O)c2)c1,-7,-6,-133,92*[fluorescence artefact?],-8,6
Cc1oc(-c2cccc(Cl)c2)nc1CN1CCC(C(=O)NCCCN2CCCC2=O)CC1,-1,34,-23,7,-6,-38
N#Cc1cc(C(=O)c2cc(Br)ccc2O)cn(C2CCCCC2)c1=O,7,0,-28,17,-7,2
O=C(O)CC(C(=O)O)N1C(=O)/C(=C/c2ccc(-c3nc4ccccc4s3)o2)SC1=S (stereo not drawn),-14,-3,-24,52*,19,7
COc1cccc(C(=O)Oc2cc(-c3ccccc3)no2)c1,-8,8,-15,11,-4,-8
Clc1ccc(COc2ccccn2)cc1Cl,3,-4,-3,-3,-7,1
Cc1cccc(Cn2c(N3CCc4ccccc4C3)nc3c2c(=O)[nH]c(=O)n3C)c1,-2,-11,17,7,-3,12
CN(C)S(=O)(=O)c1ccc(C(=O)Nc2ccc(F)cc2F)cc1,1,.,-8,2,66*,.
CCCCn1c(CN(Cc2ccccc2)Cc2ccccc2)nc2c1c(=O)n(C)c(=O)n2C,-7,-3,30,3,-4,2
CCOc1ccccc1C1C(C#N)=C(N)Oc2n[nH]c(CC)c21 (stereo not drawn),-2,1,10,1,-5,-2
CCCSc1n[nH]c(NC(C)=O)n1,-1,.,7,4,69*,.
COc1ccc(S(=O)(=O)N(CC(=O)NC2CC2)c2ccc(C)cc2)cc1OC,-10,-6,-21,-2,-5,5
CCOc1ccc(-c2onc(C(F)(F)F)c2-c2cscn2)c(O)c1,2,9,-10,8,-11,-6
Cc1ccc(C(=O)CCC(=O)Nc2cccc(C(F)(F)F)c2)cc1,-2,1,26,0,-6,4
CCCc1cc(C(=O)NNC(=S)NC(C)c2ccccc2)cs1 (stereo not drawn),5,-5,-11,3,-9,5
CC(=O)Nc1ccc(S(=O)(=O)N(Cc2ccccc2)C(C)C)cc1,1,-3,3,5,-11,2
Cc1nn(-c2ccccc2)c(C)c1C(=O)OC/C(O)=C(\C#N)c1nc2ccccc2[nH]1,1,-8,5,40*,-14,9
Cc1cc(C(=O)CN2C(=O)NC3(CCCCC3)C2=O)c(C)n1Cc1ccc2c(c1)OCO2,0,-8,-14,6,-4,6
SMILES,EphB4 ephrin blk,LYP act,PLK1 PBD inh,HIV Rev-RRE inh,PLK1 inh,PTPN22 inh 2
CCCC(=O)c1ccc2c(c1)OCCO2,-5,14,-12,3,2,-12
COc1ccc(CNC(=O)C(c2ccc(C)o2)N(Cc2cccs2)C(=O)Cc2cccs2)cc1 (stereo not drawn),0,-5,-7,3,-8,4
O=C(O)CCCCCNc1nc(=S)[nH]c2ccccc12,0,-24,39,8,-6,27*
CCCn1c(NC(=O)c2ccc(Cl)c(S(=O)(=O)N3CCCC3)c2)nc2ccccc21,11,-6,-13,10,-11,4
Cc1cccc(N(C(=O)Nc2ccccc2)C2=NCC(C)S2)c1 (stereo not drawn),3,.,-11,7,67*,.
CC(=O)Nc1ccc(OCC=C(Cl)Cl)cc1,16*,-5,8,11,-11,11
O=C(CC1(O)C(=O)Nc2ccccc21)c1ccccc1 (stereo not drawn),-1,.,-12,7,65*,.

# Bioassay records as filed in PubChem.
